MIC and IC50 data for 21 compounds are collected here from ChEMBL document CHEMBL4765265, “4-Substituted picolinohydrazonamides as a new class of potential antitubercular agents” (Eur J Med Chem, 2020).

For experiment [1], the system named is Mycobacterium tuberculosis. In words: Antimycobacterial activity against Mycobacterium tuberculosis H37Rv. The class given is functional. The procedure, abridged: (§1)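 Classical test-tube successive twofold dilution in Youmans' modification of Proskauer and Beck liquid medium with 10% bovine serum. Inoculum from 14-day-old cultures. Compounds dissolved in ethylene glycol (stock 10 mg/mL), tested at […]. Incubation at 37 °C. MIC is the lowest concentration inhibiting growth relative to a compound-free tube. Isoniazid, pyrazinamide and rifampicin served as references.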

In experiment [2] the test system is Mycobacterium tuberculosis. In words: Antimycobacterial activity against patient derived Mycobacterium tuberculosis Spec. 210. The format is functional. The procedure, abridged: as §1
Experiment [3] concerns Staphylococcus aureus. In words: Antibacterial activity against Staphylococcus aureus ATCC 25923 assessed as reduction in bacterial growth incubated for 24 hrs by broth microdilution assay. The format is functional. The procedure, abridged:
(§2)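 Twofold serial broth microdilution in Mueller-Hinton broth, supplemented with 5% lysed sheep blood for fastidious species. […]. Inoculum was set to 0.5 McFarland in 0.85% NaCl, giving a final 1.5 × 10⁶ CFU/mL. Plates were incubated 24 h at 35 °C. MIC was read visually as the lowest concentration with complete growth inhibition. Controls: 10% DMSO (final), growth and sterility. Triplicate.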
In general terms: In broth dilution the organism is exposed to a series of concentrations in liquid medium.

Experiment [4] deals with Staphylococcus aureus. As to the kind of experiment: Antibacterial activity against Staphylococcus aureus ATCC 6538 assessed as reduction in bacterial growth incubated for 24 hrs by broth microdilution assay. The class given is functional. The gist of the method:
as §2

The test system of experiment [5] is Staphylococcus aureus. As to the kind of experiment: Antibacterial activity against Staphylococcus aureus ATCC 43300 assessed as reduction in bacterial growth incubated for 24 hrs by broth microdilution assay. The class given is functional. The procedure, abridged: as §2
The test system of experiment [6] is Staphylococcus epidermidis. As to the kind of experiment: Antibacterial activity against Staphylococcus epidermidis ATCC 12228 assessed as reduction in bacterial growth incubated for 24 hrs by broth microdilution assay. The format is functional. The procedure, abridged:
as §2

Experiment [7] deals with Micrococcus luteus. In words: Antibacterial activity against Micrococcus luteus ATCC 10240 assessed as reduction in bacterial growth incubated for 24 hrs by broth microdilution assay. The format is functional. The procedure, abridged:
as §2

For experiment [8], the system named is Bacillus subtilis. In words: Antibacterial activity against Bacillus subtilis ATCC 6633 assessed as reduction in bacterial growth incubated for 24 hrs by broth microdilution assay. The class given is functional. The procedure, abridged:
as §2

Experiment [9] relates to Bacillus cereus. As to the kind of experiment: Antibacterial activity against Bacillus cereus ATCC 10876 assessed as reduction in bacterial growth incubated for 24 hrs by broth microdilution assay. The format is functional. The gist of the method: as §2
In experiment [10] the test system is Streptococcus pyogenes. As to the kind of experiment: Antibacterial activity against Streptococcus pyogenes ATCC 19615 assessed as reduction in bacterial growth incubated for 24 hrs by broth microdilution assay. The format is functional. The procedure, abridged: as §2
Experiment [11] relates to Streptococcus pneumoniae. As to the kind of experiment: Antibacterial activity against Streptococcus pneumoniae ATCC 49619 assessed as reduction in bacterial growth incubated for 24 hrs by broth microdilution assay. The format is functional. The procedure, abridged:
as §2

The subject of experiment [12] is Streptococcus mutans. As to the kind of experiment: Antibacterial activity against Streptococcus mutans ATCC 25175 assessed as reduction in bacterial growth incubated for 24 hrs by broth microdilution assay. The class given is functional. The gist of the method: as §2
The test system of experiment [13] is Escherichia coli. As to the kind of experiment: Antibacterial activity against Escherichia coli ATCC 25922 assessed as reduction in bacterial growth incubated for 24 hrs by broth microdilution assay. The class given is functional. The procedure, abridged: as §2
Experiment [14] relates to Proteus mirabilis. As to the kind of experiment: Antibacterial activity against Proteus mirabilis ATCC […] assessed as reduction in bacterial growth incubated for 24 hrs by broth microdilution assay. The class given is functional. The procedure, abridged:
as §2

Experiment [15] concerns Klebsiella pneumoniae. As to the kind of experiment: Antibacterial activity against Klebsiella pneumoniae ATCC 13883 assessed as reduction in bacterial growth incubated for 24 hrs by broth microdilution assay. The class given is functional. The procedure, abridged: as §2
Experiment [16] deals with Pseudomonas aeruginosa. As to the kind of experiment: Antibacterial activity against Pseudomonas aeruginosa ATCC 9027 assessed as reduction in bacterial growth incubated for 24 hrs by broth microdilution assay. The format is functional. The gist of the method:
as §2

The test system of experiment [17] is Candida albicans. As to the kind of experiment: Antifungal activity against Candida albicans ATCC […] assessed as reduction in fungal growth incubated for 48 hrs by broth microdilution assay. The class given is functional. The gist of the method: (§3)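 Yeasts were tested by twofold broth microdilution in Mueller-Hinton broth with 2% glucose at final concentrations of 0.98–1000 µg/mL. Inoculum was prepared from 0.5 McFarland suspensions in 0.85% NaCl, giving a final 5 × 10⁴ CFU/mL. Incubation was 48 h at 30 °C. MIC was the lowest concentration visually showing complete growth inhibition. Controls: 10% DMSO (final), growth and sterility. Triplicate.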

The test system of experiment [18] is Candida albicans. In words: Antifungal activity against Candida albicans ATCC 2091 assessed as reduction in fungal growth incubated for 48 hrs by broth microdilution assay. The class given is functional. The procedure, abridged:
as §3

The subject of experiment [19] is Candida parapsilosis. In words: Antifungal activity against Candida parapsilosis ATCC 22019 assessed as reduction in fungal growth incubated for 48 hrs by broth microdilution assay. The format is functional. As to conditions: Lodderomyces parapsilosis; call rule not given here. The procedure, abridged:
as §3

For experiment [20], the system named is B16-F10. As to the kind of experiment: Cytotoxicity against mouse B16-F10 cells assessed as reduction in cell viability incubated for 72 hrs by MTT assay. The class given is cell-based. To be noted: B16-F10, 72 h. (In general: Tetrazolium assays rely on reduction of a dye to a coloured formazan, in cell work by metabolically active cells.)
The test system of experiment [21] is NHDF. As to the kind of experiment: Cytotoxicity against human NHDF cells assessed as reduction in cell viability incubated for 72 hrs by MTT assay. The format is cell-based.

In brackets after ≈: the same amount, converted by molar mass. Bounds are passed on as bounds.

As a reminder, the MIC is the least concentration at which growth counts as inhibited. Take `NNC(=O)c1ccncc1` [ISONIAZID]: the minimum inhibitory concentration (MIC) in experiment [1] came to 3.1 µg/mL (≈ 22.6 µM); in [2], 12.5 µg/mL (≈ 91.1 µM).

For the compound `N/C(=N\NC(=S)N1CCN(c2ccccc2)CC1)c1cc(N2CCCC2)ccn1`, the MIC in [1] and in [2] was 6.25 µg/mL (≈ 15.3 µM) throughout.

With `N/C(=N\NC(=S)N1CCCC1)c1cc(Sc2ccccc2)ccn1`, the minimal inhibitory concentration (MIC) in experiment [1] and in [2] was 6.25 µg/mL (≈ 17.5 µM) in each case.

For the compound `N/C(=N\NC(=S)N1CCCCC1)c1cc(N2CCN(c3ccccc3)CC2)ccn1`, the MIC in experiment [1] and in [2] was 25 µg/mL (≈ 59 µM) in each case.

With `N/C(=N\NC(=S)N1CCCC1)c1cc(N2CCCC2)ccn1`, the MIC in experiment [1] and in experiment [2] was 6.25 µg/mL (≈ 19.6 µM) each time.

For `N/C(=N\NC(=S)N1CCOCC1)c1cc(N2CCN(c3ccccc3)CC2)ccn1`, the MIC in [1] and in [2] was 6.25 µg/mL (≈ 14.7 µM) each time.

Consider `N/C(=N\NC(=S)N1CCCCC1)c1cc(N2CCOCC2)ccn1`, for which the MIC in experiment [1] and in experiment [2] was 6.25 µg/mL (≈ 17.9 µM) in each case.

With `N/C(=N\NC(=S)N1CCN(c2ccccc2)CC1)c1cc(Oc2ccccc2)ccn1`, the MIC in [1] and in [2] was 25 µg/mL (≈ 57.8 µM) in each case.

Regarding `CN[C@H](CC(C)C)C(=O)N[C@H]1C(=O)N[C@@H](CC(N)=O)C(=O)N[C@H]2C(=O)N[C@H]3C(=O)N[C@H](C(=O)N[C@H](C(=O)O)c4cc(O)cc(O)c4-c4cc3ccc4O)[C@H](O)c3ccc(c(Cl)c3)Oc3cc2cc(c3O[C@@H]2O[C@H](CO)[C@@H](O)[C@H](O)[C@H]2O[C@H]2C[C@](C)(N)[C@H](O)[C@H](C)O2)Oc2ccc(cc2Cl)[C@H]1O` [VANCOMYCIN], the MIC in [3] is 0.98 µg/mL (≈ 0.676 µM); in [4] it was 0.49 µg/mL (≈ 0.338 µM); in experiment [5] it was 0.49 µg/mL (≈ 0.338 µM); in experiment [6], 0.98 µg/mL (≈ 0.676 µM); in [7], 0.12 µg/mL (≈ 0.0828 µM); in [8], 0.24 µg/mL (≈ 0.166 µM). Besides, the minimal inhibitory concentration (MIC) in [9] was determined as 0.98 µg/mL (≈ 0.676 µM); in experiment [10], 0.24 µg/mL (≈ 0.166 µM); in experiment [11] it was 0.24 µg/mL (≈ 0.166 µM); in experiment [12] it was 0.98 µg/mL (≈ 0.676 µM).

For the compound `N/C(=N\NC(=S)N1CCCC1)c1cc(N2CCN(c3ccccc3)CC2)ccn1`, the MIC in experiment [1] and in [2] was 12.5 µg/mL (≈ 30.5 µM) each time.

For the compound `NC(=O)c1cnccn1` [PYRAZINAMIDE], the results for the MIC in experiment [1] and in experiment [2] were 25 µg/mL (≈ 203 µM) and more than 400 µg/mL, respectively.

One may read the IC50 as the concentration that gives 50% inhibition. As to `N/C(=N\NC(=S)N1CCOCC1)c1cc(N2CCOCC2)ccn1`, the MIC in experiment [1] is 3.1 µg/mL (≈ 8.85 µM); in [2] it was 3.1 µg/mL (≈ 8.85 µM); in experiment [3] it was 15.6 µg/mL (≈ 44.5 µM); in [4], 15.6 µg/mL (≈ 44.5 µM); in experiment [5], 15.6 µg/mL (≈ 44.5 µM); in experiment [6], 15.6 µg/mL (≈ 44.5 µM). For the same compound, the minimum inhibitory concentration (MIC) in experiment [7] was 7.8 µg/mL (≈ 22.3 µM); in experiment [8], 31.3 µg/mL (≈ 89.3 µM); in experiment [9], 31.3 µg/mL (≈ 89.3 µM); in experiment [10], 1000 µg/mL (≈ 2850 µM); in experiment [11] it was more than 1000 µg/mL; in [12], 1000 µg/mL (≈ 2850 µM). The MIC in experiment [13] was more than 1000 µg/mL; in [14], more than 1000 µg/mL; in experiment [15], 31.3 µg/mL (≈ 89.3 µM); in experiment [16] it was more than 1000 µg/mL; in experiment [17], 31.3 µg/mL (≈ 89.3 µM); in experiment [18], 31.3 µg/mL (≈ 89.3 µM). Also, in experiment [19], the MIC was found to be 31.3 µg/mL (≈ 89.3 µM). The IC50 in experiment [20] is 17.8 µg/mL (≈ 50.9 µM); in experiment [21], “Not Active”.

Regarding `O=C(O)c1cn(C2CC2)c2cc(N3CCNCC3)c(F)cc2c1=O` [CIPROFLOXACIN], the MIC is 0.49 µg/mL (≈ 1.48 µM) in experiment [3]; 0.24 µg/mL (≈ 0.724 µM) in experiment [4]; 0.24 µg/mL (≈ 0.724 µM) in experiment [5]; 0.49 µg/mL (≈ 1.48 µM) in experiment [6]; 0.98 µg/mL (≈ 2.96 µM) in [7]; 0.03 µg/mL (≈ 0.0905 µM) in experiment [8]. Also, the figures for the MIC in experiment [9], in [14] and in experiment [15] were 0.12 µg/mL (≈ 0.362 µM), 0.03 µg/mL (≈ 0.0905 µM) and 0.12 µg/mL (≈ 0.362 µM), respectively.

For the compound `N/C(=N\NC(=S)N1CCCCC1)c1cc(N2CCCC2)ccn1`, the MIC in experiment [1] and in experiment [2] was 6.25 µg/mL (≈ 18.8 µM) each time.

With `N/C(=N\NC(=S)N1CCCCC1)c1cc(Sc2ccccc2)ccn1`, the MIC in experiment [1] and in [2] was 12.5 µg/mL (≈ 33.6 µM) throughout.

As to `N/C(=N\NC(=S)N1CCN(c2ccccc2)CC1)c1cc(Sc2ccccc2)ccn1`, the MIC in experiment [1] and in experiment [2] was 25 µg/mL (≈ 55.7 µM) throughout.

For `N/C(=N\NC(=S)N1CCN(c2ccccc2)CC1)c1cc(N2CCOCC2)ccn1`, the MIC in experiment [1] and in experiment [2] was 6.25 µg/mL (≈ 14.7 µM) throughout.

On to `N/C(=N\NC(=S)N1CCCCC1)c1cc(Oc2ccccc2)ccn1`, for which the minimal inhibitory concentration (MIC) in experiment [1] and in [2] was 12.5 µg/mL (≈ 35.2 µM) throughout.

`OC(Cn1cncn1)(Cn1cncn1)c1ccc(F)cc1F` [FLUCONAZOLE]: in experiment [19], the MIC amounted to 1.95 µg/mL (≈ 6.37 µM).

As for `N/C(=N\NC(=S)N1CCN(c2ccccc2)CC1)c1cc(N2CCN(c3ccccc3)CC2)ccn1`, the MIC in experiment [1] and in experiment [2] was 25 µg/mL (≈ 49.9 µM) in each case.

As to `N/C(=N\NC(=S)N1CCCC1)c1cc(N2CCOCC2)ccn1`, the MIC in experiment [1] and in experiment [2] was 6.25 µg/mL (≈ 18.7 µM) each time.
